One test deals with MCF7. Put plainly: Cytotoxicity against human MCF7 cells after 24 hrs by MTT assay. It is filed as functional, cell-based. The settings on record: MCF7, 24 h. The procedure, abridged: (§1)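 Cells were grown in DMEM with 10% FBS and penicillin/streptomycin at 37 °C under 5% CO2. Seeding was 1×10^4 cells/well for A549 and MCF-7, or 1.2×10^4 cells/well for HT-29, followed by 24 h attachment. Compounds came from DMSO stocks diluted in serum-free DMEM, 0.1–1000 µg/mL, DMSO <0.5%, triplicate wells, 24 h. MTT (5 mg/mL stock in PBS) 3–4 h at 37 °C in dark; DMSO-solubilised A570. IC50 from 3 runs, mean ± S.E.M.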
A general note: Tetrazolium dyes change colour on reduction, which living cells bring about.

The test system of test [1] is A549. Put plainly: Cytotoxicity against human A549 cells after 24 hrs by MTT assay. It counts as functional, cell-based. As to conditions: A549, 24 h. The procedure, abridged: as §1
The subject of the next test is HT-29. As to the kind of experiment: Cytotoxicity against human HT-29 cells after 24 hrs by MTT assay. It is filed as functional, cell-based. The settings on record: HT-29, 24 h. The essentials:
as §1

In test [2] the test system is A549. As to the kind of experiment: Induction of apoptosis in human A549 cells assessed as early apoptotic cells at 90 ug/mL after 16 hrs by propidium iodide/Annexin V/7-AAD staining-based flow cytometric analysis (reference value: 0.01%). It counts as functional. On the technique in general: In flow cytometry, cells or beads pass a laser one at a time.
Test [3] has as its system A549. As to the kind of experiment: Induction of apoptosis in human A549 cells assessed as viable cells at 90 ug/mL after 16 hrs by propidium iodide/Annexin V/7-AAD staining-based flow cytometric analysis (reference value: 99.37%). It counts as functional. The settings on record: A549, 16 h, read-out: Activity.
Test [4] concerns A549. Put plainly: Induction of apoptosis in human A549 cells assessed as late apoptotic cells at 90 ug/mL after 16 hrs by propidium iodide/Annexin V/7-AAD staining-based flow cytometric analysis (reference value: 0.21%). It counts as functional.
Test [5] has as its system A549. Put plainly: Induction of apoptosis in human A549 cells assessed as necrotic cells at 90 ug/mL after 16 hrs by propidium iodide/Annexin V/7-AAD staining-based flow cytometric analysis (reference value: 0.41%). It is filed as functional.

≈ marks a conversion by molar mass, not a printed value.

Turning to `Cc1ncc([N+](=O)[O-])n1CCn1cnc2ccccc21`, the results for the concentration for half-maximal inhibition (IC50) in the test with MCF7, in the test with A549 [1] and in the test on HT-29 were 103 µg/mL (≈ 380 µM), 219 µg/mL (≈ 809 µM) and 148 µg/mL (≈ 546 µM), respectively.

In the case of `Cc1ncc([N+](=O)[O-])n1CCn1ccnc1`, the IC50 in the test on MCF7 was 462 µg/mL (≈ 2090 µM); in the test on A549 [1], 240 µg/mL (≈ 1080 µM); in the test with HT-29, 115 µg/mL (≈ 518 µM).

As for `Cc1ncc([N+](=O)[O-])n1CCCl`, the IC50 in the test with MCF7 was found to be 480 µg/mL (≈ 2530 µM); with A549 [1], 300 µg/mL (≈ 1580 µM); with HT-29, 311 µg/mL (≈ 1640 µM).

With `Cc1ncc([N+](=O)[O-])n1CCOC(=O)c1ccc(Br)cc1`, the figures for the half-maximal inhibitory concentration (IC50) in the test with MCF7, with A549 [1] and in the test with HT-29 were 271 µg/mL (≈ 766 µM), 194 µg/mL (≈ 548 µM) and 277 µg/mL (≈ 783 µM), respectively.

Regarding `Cc1ncc([N+](=O)[O-])n1CCOC(=O)c1ccccc1Cl`, the IC50 amounted to 380 µg/mL (≈ 1230 µM) in the test with MCF7, 255 µg/mL (≈ 823 µM) in the test with A549 [1] and 279 µg/mL (≈ 902 µM) in the test on HT-29.

Consider `Cc1ccc(C(=O)OCCn2c([N+](=O)[O-])cnc2C)cc1`, for which the IC50 in the test with MCF7 came to 256 µg/mL (≈ 884 µM); with A549 [1], 184 µg/mL (≈ 636 µM); with HT-29 it was 359 µg/mL (≈ 1240 µM).

`Cc1ncc([N+](=O)[O-])n1CCOc1ccc(Cl)c(Cl)c1`: the Activity in the test on A549 [2] amounted to 5.73%; with A549 [4], 61.15%; in the test on A549 [5], 26.27%. The half-inhibitory concentration (IC50) in the test with MCF7 is 69.6 µg/mL (≈ 220 µM); in the test on A549 [1], 77.9 µg/mL (≈ 246 µM); in the test with HT-29, 109 µg/mL (≈ 344 µM). Moreover, in the test on A549 [3], the viability at 90 µg/mL came out at 6.85%.

For `Cc1ncc([N+](=O)[O-])n1CCOc1ccccc1Cl`, the IC50 in the test with MCF7 is 378 µg/mL (≈ 1340 µM); in the test with A549 [1] it was 574 µg/mL (≈ 2040 µM); in the test on HT-29 it was 552 µg/mL (≈ 1960 µM).

Regarding `Cc1cc(OCCn2c([N+](=O)[O-])cnc2C)ccc1Cl`, the IC50 is 188 µg/mL (≈ 635 µM) with MCF7, 150 µg/mL (≈ 506 µM) with A549 [1] and 159 µg/mL (≈ 537 µM) in the test with HT-29.

With `Cc1ncc([N+](=O)[O-])n1CCOC(=O)c1ccccc1F`, the IC50 in the test with MCF7 is 262 µg/mL (≈ 895 µM); with A549 [1], 170 µg/mL (≈ 578 µM); with HT-29, 146 µg/mL (≈ 497 µM).

Regarding `Cc1ncc([N+](=O)[O-])n1CCOc1ccc(F)cc1`, the IC50 with MCF7 worked out at 85.8 µg/mL (≈ 324 µM); in the test with A549 [1], 129 µg/mL (≈ 487 µM); in the test with HT-29, 102 µg/mL (≈ 386 µM).

Turning to `Cc1ncc([N+](=O)[O-])n1CCOc1ccc(F)c(Cl)c1`, the concentration for half-maximal inhibition (IC50) in the test with MCF7 was found to be 110 µg/mL (≈ 367 µM); in the test on A549 [1] it was 122 µg/mL (≈ 407 µM); in the test with HT-29, 199 µg/mL (≈ 664 µM).

Take `Cc1ncc([N+](=O)[O-])n1CCOc1ccc([N+](=O)[O-])cc1`: the values for the half-maximal inhibitory concentration (IC50) in the test on MCF7, in the test on A549 [1] and in the test on HT-29 were 127 µg/mL (≈ 433 µM), 110 µg/mL (≈ 378 µM) and 116 µg/mL (≈ 396 µM), respectively.

Regarding `COc1ccccc1C(=O)OCCn1c([N+](=O)[O-])cnc1C`, the IC50 with MCF7 turned out to be 447 µg/mL (≈ 1460 µM); with A549 [1] it was 289 µg/mL (≈ 947 µM); in the test with HT-29, 283 µg/mL (≈ 926 µM).

On to `Cc1ncc([N+](=O)[O-])n1CCOc1ccccc1[N+](=O)[O-]`, for which the figures for the IC50 with MCF7, in the test with A549 [1] and in the test with HT-29 were 583 µg/mL (≈ 1990 µM), 573 µg/mL (≈ 1960 µM) and 581 µg/mL (≈ 1990 µM), respectively.

Regarding `COc1cccc(C(=O)OCCn2c([N+](=O)[O-])cnc2C)c1`, the IC50 with MCF7 turned out to be 428 µg/mL (≈ 1400 µM); in the test with A549 [1], 281 µg/mL (≈ 921 µM); with HT-29 it was 293 µg/mL (≈ 960 µM).

On to `Cc1ncc([N+](=O)[O-])n1CCOC(=O)c1ccco1`, for which the IC50 was found to be 207 µg/mL (≈ 779 µM) in the test with MCF7, 167 µg/mL (≈ 631 µM) with A549 [1] and 287 µg/mL (≈ 1080 µM) with HT-29.

Regarding `Cc1ncc([N+](=O)[O-])n1CCOc1ccc(C#N)cc1`, the Activity in the test with A549 [2] is 11.72%; with A549 [4], 21.24%; with A549 [5], 9.96%. Also, the IC50 with MCF7 was 83.2 µg/mL (≈ 306 µM); with A549 [1], 79.8 µg/mL (≈ 293 µM); in the test with HT-29, 76.8 µg/mL (≈ 282 µM). Moreover, in the test with A549 [3], the viability at 90 µg/mL turned out to be 57.1%.

Consider `Cc1ncc([N+](=O)[O-])n1CCOc1cccc([N+](=O)[O-])c1`, for which the figures for the IC50 with MCF7, with A549 [1] and in the test on HT-29 were 71.7 µg/mL (≈ 245 µM), 108 µg/mL (≈ 371 µM) and 112 µg/mL (≈ 383 µM), respectively.

As for `Cc1ncc([N+](=O)[O-])n1CCOc1ccccc1`, the IC50 in the test on MCF7 came out at 106 µg/mL (≈ 430 µM); in the test on A549 [1] it was 107 µg/mL (≈ 435 µM); in the test on HT-29 it was 134 µg/mL (≈ 543 µM).

On to `Cc1ncc([N+](=O)[O-])n1CCn1nnc2ccccc21`, for which the concentration for half-maximal inhibition (IC50) in the test on MCF7 stood at 384 µg/mL (≈ 1410 µM); in the test with A549 [1], 701 µg/mL (≈ 2580 µM); in the test with HT-29, 538 µg/mL (≈ 1980 µM).

Regarding `Cc1nccn1CCn1c([N+](=O)[O-])cnc1C`, the IC50 came out at 157 µg/mL (≈ 668 µM) with MCF7, 195 µg/mL (≈ 831 µM) with A549 [1] and 142 µg/mL (≈ 604 µM) in the test with HT-29.

Turning to `Cc1ncc([N+](=O)[O-])n1CCOc1ccc2ccccc2c1`, the Activity with A549 [2] turned out to be 10.13%; in the test with A549 [4] it was 29.33%; in the test with A549 [5], 12.96%. Further, the IC50 with MCF7 is 64.9 µg/mL (≈ 218 µM); in the test with A549 [1], 96.1 µg/mL (≈ 323 µM); with HT-29 it was 94.8 µg/mL (≈ 319 µM). In addition, in the test with A549 [3], the viability at 90 µg/mL came out at 47.6%.

`Cc1cc(OCCn2c([N+](=O)[O-])cnc2C)ccc1F`: the concentration for half-maximal inhibition (IC50) in the test with MCF7 stood at 116 µg/mL (≈ 415 µM); in the test with A549 [1] it was 226 µg/mL (≈ 808 µM); in the test on HT-29 it was 140 µg/mL (≈ 503 µM).

Consider `Cc1ccc(S(=O)(=O)OCCn2c([N+](=O)[O-])cnc2C)cc1`, for which the IC50 in the test with MCF7 was 160 µg/mL (≈ 491 µM); in the test on A549 [1], 196 µg/mL (≈ 603 µM); with HT-29, 328 µg/mL (≈ 1010 µM).

Take `CN(Cc1cnc2nc(N)nc(N)c2n1)c1ccc(C(=O)N[C@@H](CCC(=O)O)C(=O)O)cc1` [METHOTREXATE]: the IC50 in the test with MCF7 was 31.5 µg/mL (≈ 69.3 µM); in the test on A549 [1], 39.3 µg/mL (≈ 86.5 µM); in the test on HT-29, 47.8 µg/mL (≈ 105 µM).

As for `Cc1ncc([N+](=O)[O-])n1CCOC(=O)c1ccccc1` [METRONIDAZOLE BENZOATE], the half-maximal inhibitory concentration (IC50) in the test on MCF7 came to 245 µg/mL (≈ 889 µM); in the test on A549 [1] it was 281 µg/mL (≈ 1020 µM); in the test with HT-29, 288 µg/mL (≈ 1050 µM).

With `Cc1ncc([N+](=O)[O-])n1CCO` [METRONIDAZOLE], the half-inhibitory concentration (IC50) amounted to 348 µg/mL (≈ 2030 µM) with MCF7, 224 µg/mL (≈ 1310 µM) in the test on A549 [1] and 278 µg/mL (≈ 1620 µM) in the test on HT-29.

As usually defined, the IC50 is the concentration that inhibits the measured activity by half.

The values above are taken from ChEMBL document CHEMBL4308910, “Metronidazole aryloxy, carboxy and azole derivatives: Synthesis, anti-tumor activity, QSAR, molecular docking and dynamics studies” (Bioorg Med Chem, 2019).
